# Screening data as filed in PubChem BioAssay.
# Most compounds without a hit are left out; they make up all but 1.9% or so of the library.
# Runt-SMMHC FRET = blocks binding of human RUNX1 Runt domain to CBFb-SMMHC; inhibition, % at 20 µM; 0.74% of 220,000 active; Cerulean-Runt/Venus-CBFb-SMMHC FRET ratio 530/480, 1 h;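 active = mean inhibition across duplicate retests at 20 µM reaching about 50%, limit read from the data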;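 note: 0% = DMSO wells and 100% = wells with excess untagged CBFb-SMMHC; inhibitors lower the FRET ratio by blocking Runt binding to CBFb-SMMHC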
# RanGTP-Imp inh = inhibitors of RanGTP-importin-beta interaction, primary screen, biochemical, FRET, CFP-Ran, YFP-importin-beta, homogeneous | 1.1% of 300,000 active | cell-free CFP-Ran/YFP-importin-beta FRET ratio | inhibition, % (test concentration not listed);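 active = more than half of the replicate wells show a fall in the fluorescence ratio signal beyond about 16%, limit read from the data, passing the limit was not always enough; inconclusive = exactly half of the replicate wells pass the set limit; inactive = fewer than half of replicates pass the limit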;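 note: 0% = DMSO wells and 100% = Ran loaded with GDP instead of GTP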
# Hck-Nef inh = blocks Nef-activated human Hck kinase. P08631. Recombinant Hck-YEEI plus Nef, Z-Lyte FRET kinase assay. inhibition, % at 20 µM. 0.68% of 220,000 active. AID 463187;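 active = Hck-Nef kinase inhibition above about 50%, limit read from the data; inactive = inhibition below that limit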;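 note: 0% = DMSO with Hck plus Nef and 100% = Hck alone without Nef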
# Target sequence (P08631 whole entry, looked up): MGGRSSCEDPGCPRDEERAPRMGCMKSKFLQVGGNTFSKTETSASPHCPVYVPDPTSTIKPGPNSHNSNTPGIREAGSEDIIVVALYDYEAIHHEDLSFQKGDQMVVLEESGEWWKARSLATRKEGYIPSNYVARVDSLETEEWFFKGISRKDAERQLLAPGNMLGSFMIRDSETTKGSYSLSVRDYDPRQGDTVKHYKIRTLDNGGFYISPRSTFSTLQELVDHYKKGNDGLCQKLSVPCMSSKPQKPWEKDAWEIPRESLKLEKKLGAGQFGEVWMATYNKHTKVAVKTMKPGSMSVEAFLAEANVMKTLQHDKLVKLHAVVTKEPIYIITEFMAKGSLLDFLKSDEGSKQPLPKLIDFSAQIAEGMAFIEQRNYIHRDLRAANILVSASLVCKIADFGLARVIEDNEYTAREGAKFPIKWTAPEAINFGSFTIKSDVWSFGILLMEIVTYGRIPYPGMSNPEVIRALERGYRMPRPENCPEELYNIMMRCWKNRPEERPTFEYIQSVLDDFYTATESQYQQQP
# Tb hexokinase = blocks Trypanosoma brucei hexokinase 1 activity. recombinant TbHK1, G6PDH-coupled NADH A340. AID 1430. inhibition, % at 10 µM. 0.11% of 220,000 active;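 active = inhibition of 50% or more in the single-dose primary screen; inactive = inhibition below 50%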
# Runt-CBFb FRET = Runt domain-CBFb interaction inhibition; Cerulean-Runt/Venus-CBFb FRET ratio 530/480, 1 h; inhibition, % at 20 µM; 0.46% of 220,000 active; AID 1496;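 active = inhibition over about 50% at 20 µM in the single-dose screen, limit read from the data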;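 note: 0% = DMSO wells and 100% = excess unlabeled CBFb competitor control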
#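 Schedule: protein complex preformed 1 h, compound exposure 1 h, room temperature, dark; test system: Cerulean-labeled Runt domain protein; amount: 100 nM per protein; buffer or medium: Tris 50 mM pH 7.5, KCl, K2SO4, 0.01% BSA; read-out: loss of energy transfer signal; detection: FRET fluorescence; controls: 5 µM unlabeled CBFb as full-inhibition high control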
# Hck-Nef confirm = confirmation of Hck-Nef kinase inhibitors | shares compounds with Hck-Nef inh | Recombinant Hck-YEEI:Nef, Z-Lyte FRET kinase assay | calls only at 10 µM | 28% of 1,300 active | AID 463188;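 active = average inhibition of at least 50%, with Z-scores no higher than 3 in both the phospho-tyrosine peptide and fluorescence counterscreens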
# * hit, by the source's call; i = inactive; u = inconclusive; x = no result shown; + = active, no number.
SMILES,Runt-SMMHC FRET,RanGTP-Imp inh,Hck-Nef inh,Tb hexokinase,Runt-CBFb FRET,Hck-Nef confirm
N#Cc1c(N)n(CCOC(=O)c2cccc([N+](=O)[O-])c2)c2nc3ccccc3nc12,31,4,2,-1,4,x
Cc1ccc2c(c1)sc(-c1ccc(N(C)C)cc1)[n+]2C,x,-2,x,x,x,x
Cc1ccc(O)c(N=Cc2cc(Cc3ccccc3)cc([N+](=O)[O-])c2O)c1,-15,-1,62*,3,15,i
Cc1ccc(NC(=O)Nc2sc(=S)n(C)c2C)cc1,-1,2,92*,-10,4,i
COc1ccccc1/C=C/c1nc2ccc(OC(C)=O)cc2c(=O)o1,x,1,x,x,x,x
Cc1sc(-n2c(C)cc(/C=C3\SC(=S)NC3=O)c2C)c(C#N)c1C,-4,10,71*,16,x,i
CC(=O)NS(=O)(=O)c1ccc(NC(=O)c2cc(-c3ccc(C)c(C)c3)nc3ccccc23)cc1,-7,0,52*,-14,0,+
O=C(OCc1nc2ccccc2s1)c1cc2ccccc2oc1=O,-1,3,3,-6,0,x
COc1cc(-c2nc(-c3ccc(NC(=O)c4ccc5c(c4)OCO5)cc3)no2)cc(OC)c1OC,-1,6,84*,-8,-1,+
COc1ccccc1NC(=O)c1cc2ccccc2o/c1=N\O,62*,-2,x,x,48,x
Cc1cc(C)n2nc(SCC(=O)NC3CCCCC3)nc2n1,x,1,x,x,x,x
COc1cc([N+](=O)[O-])ccc1-c1ccc(/C=N/NC(=O)c2ccccc2O)o1,-36,-23,74*,-26,-18,i
COc1cc2nc(SCC(=O)NCc3ccco3)n(Cc3ccc(Cl)cc3)c(=O)c2cc1OC,-7,3,100*,-6,-1,+
O=C(CCN1C(=O)c2ccccc2C1=O)C1=NN[C@@H]2C(=O)N(c3ccc4c(c3)OCO4)C(=O)[C@H]12,1,1,11,-30,4,x
O=C(/C=C/c1c[nH]c2ccccc12)c1cccc2ccccc12,8,17*,-1,-5,20,x
O=C1N/C(=N/S(=O)(=O)Cc2ccccc2)S/C1=C/c1ccc2c(c1)OCO2,-2,-1,28,-13,2,x
COc1ccc(C(=O)N/C(=C\c2ccco2)C(=O)NC2CCS(=O)(=O)C2)cc1 (centres undefined),1,1,27,-16,-1,x
COC(=O)CCCC1=CC2=CC(=O)C(C)(OC(=O)c3cccs3)C(=O)C2=CN1Cc1ccc2c(c1)OCO2 (centres undefined),0,0,53*,-39,1,i
COc1cc(/C=C(\C#N)C(=O)Nc2cccc(C(=O)O)c2)ccc1OCc1ccc(C)cc1,x,-3,x,x,x,x
Cc1cccc(N=C2NC(=O)/C(=C/C=C/c3ccco3)S2)c1C,-10,-4,74*,15,22,i
COc1ccc(NC(=O)C2CCCN(S(C)(=O)=O)C2)cc1Cl (centres undefined),x,4,x,x,x,x
CC1=Nc2ccccc2/C1=C\c1nc(-c2ccc(C(F)(F)F)cc2)oc1O,-75,-30,1,-7,-31,x
NC(=O)N/N=C/c1ccc(OCc2cccc(Cl)c2)cc1,2,-1,9,-5,1,x
COc1cccc(C(=O)Nc2sc3c(c2C(=O)O)CCCC3)c1,x,5,x,x,x,x
CCc1ccc(C(=O)C(C)OC(=O)c2nn(C)c(=O)c3ccccc23)cc1 (centres undefined),x,1,x,x,x,x
SMILES,Runt-SMMHC FRET,RanGTP-Imp inh,Hck-Nef inh,Tb hexokinase,Runt-CBFb FRET,Hck-Nef confirm
O=C1COc2ccc(-c3csc(NCCc4ccccc4)n3)cc2N1,6,-2,128*,-3,8,+
C=CCOc1ccc(CNCC2CCCO2)cc1 (centres undefined),x,-7,x,x,x,x
O=C(CSc1ccccn1)Nc1nonc1[N+](=O)[O-],x,3,x,x,x,x
CCCS/C(N)=N/N=C/c1cc(C)ccc1O,1,3,55*,-35,1,+
CCCC[n+]1c2ccccc2cc2ccccc21,x,150*,x,x,x,x
COc1ccc(N(C(=O)CNC(=O)c2ccco2)C(C(=O)NCC2CCCO2)c2ccccc2)cc1 (centres undefined),x,-2,x,x,x,x
COc1ccc(OC)c(-c2csc(N(CC3CCCO3)C(=O)C3CCCCC3)n2)c1 (centres undefined),-1,-2,17,2,1,x
N#CC1=C(N)Oc2cc(O)c(C=Nc3ccccc3)cc2C1c1ccccc1 (centres undefined),34,u,5,-16,27,x
COc1ccc(CC(=O)O)cc1O,2,-5,15,0,3,x
Cc1ccc2nc3c(cc(C(=O)NCc4ccco4)c(=N)n3C3CCCC3)c(=O)n2c1,x,187*,x,x,x,x
Cc1cc(OCCN2CCOCC2)ccc1C(C)C,x,-1,x,x,x,x
CCCc1nc2cc3c(cc2[nH]1)n(C)c(=O)n3C,x,0,x,x,x,x
O=C(NCCN1CCOCC1)c1cc2c(=O)n3ccccc3nc2n1Cc1ccccc1,48,6,52*,-40,20,i
O=C(CN1C(=O)CCC1=O)Nc1cccc2c1C(=O)NC2=O,-48,5,-6,-1,-18,x
COc1ccccc1CNC(=O)c1c(N)n(CCCN2CCOCC2)c2nc3ccccc3nc12,38,126*,52*,-19,3,i
CC(=O)COc1nc2c(c(-c3ccco3)c1C#N)CCc1ccccc1-2,3,11,56*,-32,5,i
CCOC(=O)c1cc2c(=O)n3ccccc3nc2n(CC(C)C)c1=NC(=O)c1ccco1,60*,141*,105*,-13,18,i
O=C(O)c1ccc(CSC2CCCCC2)cc1,x,-6,x,x,x,x
CC(=O)c1cccc(NC(=O)CC2S/C(=N/N=C/c3ccccc3)NC2=O)c1 (centres undefined),-2,3,53*,-9,-3,i
CC(C)(C)C(=O)Nc1c2c(nn1-c1ccccc1)CSC2,x,-1,x,x,x,x
O=C(Nc1nccs1)NC(C(F)(F)F)C(F)(F)F,2,5,3,-4,-1,x
COc1ccc2[nH]c(O)c(N=NC(=O)Cc3cccs3)c2c1,-2,0,51*,-36,-3,i
